From ChEMBL document CHEMBL1671691 (Antimicrob Agents Chemother, 2010)

Assays:
Influenza A virus [1] = assay: Antiviral activity against adamantane-, zanamivir-susceptible oseltamivir-resistant Influenza A virus (A/Georgia/20/2006(H1N1)) harboring neuraminidase H274Y mutant infected in MDCK cells assessed as inhibition of viral replication after 3 days by microscopic analysis using crystal violet stain; type: functional, organism-based
Summary of the method: (§1)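 Confluent MDCK-ATCC monolayers infected with virus diluted to give 15–45 plaques/well. Adsorption 1 h at 37°C without drug, then washed. Overlaid with 0.8% agarose in MEM containing drug plus TPCK-trypsin: 3 μg/ml for seasonal viruses, 2 μg/ml for 2009 A(H1N1). Incubated 3 days at 37°C, 5% CO2. Ethanol-fixed, crystal violet-stained, plaques counted. EC50 by curve fit; duplicates on three occasions, mean ± SD.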

Influenza A virus [2] = assay: Antiviral activity against adamantane-resistant zanamivir-,oseltamivir-susceptible Influenza A virus (A/Washington/01/2007(H3N2)) harboring M2 S31N mutant infected in MDCK cells assessed as inhibition of viral replication after 3 days by microscopic analysis using crystal violet stain; type: functional, organism-based; summary of the method: as §1
Influenza A virus [3] = assay: Antiviral activity against oseltamivir-susceptible zanamivir-, adamantane-resistant Influenza A virus (A/Texas/12/2007 (clone)(H3N2)) harboring neuraminidase E119I mutant and harboring M2 S31N mutant infected in MDCK cells assessed as inhibition of viral replication after 3 days by microscopic analysis using crystal violet stain; type: functional, organism-based, Influenza A virus (A/Texas/12/2007(H3N2))
Influenza A virus [4] = assay: Antiviral activity against adamantane-resistant zanamivir-,oseltamivir-susceptible Influenza A virus (A/Florida/01/2009(H3N2)) harboring M2 S31N mutant infected in MDCK cells assessed as inhibition of viral replication after 3 days by microscopic analysis using crystal violet stain; type: functional, organism-based; summary of the method: as §1
Influenza B virus [5] = assay: Antiviral activity against oseltamivir-susceptible zanamivir-, adamantane-resistant Influenza B virus B/Memphis/20/1996 harboring neuraminidase R152K mutant infected in MDCK cells assessed as inhibition of viral replication after 3 days by microscopic analysis using crystal violet stain; type: functional, cell-based, B/Memphis/20/96
Influenza B virus [6] = assay: microbe, parasite or virus in culture; settings: B/Memphis/20/96, MDCK, 72 h

Structure (SMILES): NC(=O)c1ncn([C@@H]2O[C@H](CO)[C@@H](O)[C@H]2O)n1 [RIBAVIRIN]
- EC50 (Influenza A virus [1]): 19.7 µM
- EC50 (Influenza A virus [2]): 35.6 µM
- EC50 (Influenza A virus [3]): 46.7 µM
- EC50 (Influenza A virus [4]): 20.9 µM
- EC50 (Influenza B virus [5]): 25 µM
- EC50 (Influenza B virus [6]): 13.9 µM
